The test deals with 3T3-L1. In words: Antiadipogenic activity against mouse 3T3L1 cells assessed as inhibition of differentiation after 7 days by oil-red O staining. It is filed as functional, cell-based. As to conditions: 3T3-L1, 168 h. The method, boiled down:
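Mouse 3T3-L1 preadipocytes grown to confluence for 48 h, then induced (day 0) in DMEM with 10% FBS, insulin 5 µg/mL, 10 µM rosiglitazone, 1 µM dexamethasone; after 48 h switched to 10% FBS/DMEM + 5 µg/mL insulin, then 10% FBS/DMEM every other day. Compounds added day 0, refreshed every 2 days. Day 7: PBS wash, 10% formalin 10 min, Oil-red O 1 h RT, dye eluted in isopropanol, A500; IC50 derived.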

The structures appear in SMILES notation.

As for `O=C1/C(=C/c2ccc(O)cc2)COc2cc(O)cc(O)c21`, the IC50 was above 100 µM.

With `Cc1c(O)cc2c(c1O)C(=O)/C(=C/c1ccc(O)cc1)CO2`, the IC50 is above 100 µM.

Consider `C=C[C@H](/C=C\c1ccc(OC)cc1)c1ccc(O)cc1`, for which the IC50 stood at 45.9 µM.

Take `COc1cc(O)ccc1C(=O)/C=C/c1ccc(O)cc1`: the IC50 came out at 41.8 µM.

With `O=C(C#Cc1ccc(O)cc1)c1ccc(O)cc1` [ANEMARCHALCONYN], the IC50 came to 5.3 µM.

Take `COc1ccc(CCCc2ccc(O)cc2)c(O)c1` [BROUSSONIN A]: the IC50 was 74.5 µM.

As to `O=C(/C=C/c1ccc(O)cc1)c1ccc(O)cc1O` [ISOLIQUIRITIGENIN], the IC50 came to 96.4 µM.

As to `C=C[C@H](/C=C\c1ccc(O)cc1)c1ccc(O)cc1` [NYASOL], the IC50 is above 100 µM.

Turning to `Oc1ccc(/C=C/c2cc(O)cc(O)c2)cc1` [RESVERATROL], the IC50 is 31.4 µM.

Values taken from ChEMBL document CHEMBL1154282, “Identification of antiadipogenic constituents of the rhizomes of Anemarrhena asphodeloides” (J Nat Prod, 2009).
